From ChEMBL document CHEMBL1132961 (J Med Chem, 2000)

Legend:
[1] = (§1) Concentration which elicits cytotoxicity in 50% of uninfected human lymphocyte derived CEM cells; assay type: cell-based, CCRF-CEM; conditions: uninfected CCRF-CEM cells, read-out: TC50 (the source's name)
How it was run: (§2)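 Cytotoxicity measured in uninfected human lymphocyte-derived CEM cells by XTT protocol.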

[2] = system: Human immunodeficiency virus 1; test: Effective concentration at which 50% of the HIV-IIIB-infected human lymphocyte-derived CEM cells protected from HIV-1 infection
[3] = Tested for maximum plasma concentration in mice; assay type: ADME, organism-based; conditions: mouse
How it was run: (§3)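 Mice dosed orally by gavage at 25 mg/kg. Vehicle was usually 20% 0.1 N NaOH/80% 0.5% methylcellulose, and in two cases 20% 0.1 N NaOH/80% PEG 400. Plasma Cmax and AUC measured; AUC not determined where Cmax was too low.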

[4] = AUC value in mice; assay type: ADME, organism-based; conditions: mouse, plasma; how it was run: as §3
[5] = Tested for cytotoxic activity against HIV-1 144-44 in PBMC cells; assay type: cell-based; conditions: human, read-out: TC50 (the source's name)
[6] = Tested for cytotoxic activity against HIV-1 1002-60 in PBMC cells; assay type: cell-based; conditions: human, read-out: TC50 (the source's name)
[7] = target: T1, CYP2C9 (Homo sapiens, UniProt P11712); test: Residual activity of cytochrome P450 2C9 at 1 uM
[8] = system: PBMC; test: (§4) Effective concentration required for antiviral activity against HIV-1 1026-60 in PBMC cells; assay type: functional, cell-based; conditions: Homo sapiens
How it was run: (§5)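 PBMC cells infected with HIV-1 clinical isolates, using an XTT cytopathic assay similar to the CEM assay. EC50 read as protection from viral cytopathic effect.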

[9] = target: T2, CYP2D6 (Homo sapiens, UniProt P10635); test: Residual activity of cytochrome P4502D6 at 100 uM
[10] = target: T2, CYP2D6; test: Residual activity of cytochrome P4502D6 at 10 uM
[11] = target: T1, CYP2C9; test: Residual activity of cytochrome P450 2C9 at 100 uM
[12] = system: PBMC; test: (§6) Effective concentration required for antiviral activity against HIV-1 1002-60 in PBMC cells; assay type: functional, cell-based; conditions: Homo sapiens; how it was run: as §5
[13] = system: PBMC; test: (§7) Effective concentration required for antiviral activity against HIV-1 144-44 in PBMC cells; assay type: functional, cell-based; conditions: Homo sapiens; how it was run: as §5
[14] = target: T1, CYP2C9; test: Residual activity of cytochrome P450 at 10 uM
[15] = Tested for cytotoxic activity against HIV-1 1026-60 in PBMC cells; assay type: cell-based; conditions: human, read-out: TC50 (the source's name)
[16] = target: T2, CYP2D6; test: Residual activity of cytochrome P4502D6 at 1 uM
[17] = Tested for maximum plasma concentration in rats; assay type: ADME, organism-based; conditions: rat
How it was run: (§8)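 Rats given 10 mg/kg orally in NaOH solution buffered to pH 7.4. Plasma Cmax, T1/2 and AUC determined.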

[18] = Half-life period in rat; assay type: ADME, organism-based; conditions: in vivo; how it was run: as §8
[19] = Effective concentration required for antiviral activity against HIV-1 RoJo in PBMC cells; assay type: functional, cell-based; conditions: Homo sapiens; how it was run: as §5
[20] = Effective concentration required for antiviral activity against HIV-1 WeJo in PBMC cells; assay type: functional, cell-based; conditions: Homo sapiens; how it was run: as §5
[21] = as §7; assay type: functional, cell-based; conditions: Homo sapiens; how it was run: as §5
[22] = Effective concentration required for antiviral activity against HIV-1 SLKA in PBMC cells; assay type: functional, cell-based; conditions: Homo sapiens; how it was run: as §5
[23] = AUC value in rat; assay type: ADME; conditions: plasma; how it was run: as §8
[24] = target: T3, Human immunodeficiency virus type 1 protease (Human immunodeficiency virus 1, UniProt Q72874); test: Tested for binding affinity against HIV protease
[25] = Effective concentration required for antiviral activity against HIV-1 TEKI in PBMC cells; assay type: functional, cell-based; conditions: Homo sapiens; how it was run: as §5
[26] = as §4; assay type: functional, cell-based; conditions: Homo sapiens; how it was run: as §5
[27] = as §6; assay type: functional, cell-based; conditions: Homo sapiens; how it was run: as §5
[28] = target: T3, Human immunodeficiency virus type 1 protease; test: Activity of potent nonpeptidic inhibitor against protease
How it was run: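 Incubated with 40 µM His-Lys-Ala-Arg-Val-Leu-(p-NO₂-Phe)-Glu-Ala-Nle-Ser-NH₂ in 1.0% DMSO, pH 6.2 MES buffer (DTT, NaCl, EDTA, PEG 8000) for 60 min at 37 °C, then TFA quench. Substrate and product separated by reverse-phase HPLC, read at 220 nm. % control = conversion with inhibitor / conversion without × 100; IC50 derived.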

[29] = system: CCRF-CEM; test: as §1; assay type: cell-based; conditions: ccrf-cem, read-out: TC50 (the source's name); how it was run: as §2
[30] = target: T4, CYP3A4 (Homo sapiens, UniProt P08684); test: Residual activity of cytochrome P4503A4 at 100 uM
[31] = target: T4, CYP3A4; test: Residual activity of cytochrome P4503A4 at 1 uM
[32] = target: T4, CYP3A4; test: Residual activity of cytochrome P4503A4 at 10 uM
[33] = Human immunodeficiency virus 1, CCRF-CEM
[34] = pooled result: one value given for 5 cell lines, strains, targets or settings

T4 sequence (P08684 whole entry): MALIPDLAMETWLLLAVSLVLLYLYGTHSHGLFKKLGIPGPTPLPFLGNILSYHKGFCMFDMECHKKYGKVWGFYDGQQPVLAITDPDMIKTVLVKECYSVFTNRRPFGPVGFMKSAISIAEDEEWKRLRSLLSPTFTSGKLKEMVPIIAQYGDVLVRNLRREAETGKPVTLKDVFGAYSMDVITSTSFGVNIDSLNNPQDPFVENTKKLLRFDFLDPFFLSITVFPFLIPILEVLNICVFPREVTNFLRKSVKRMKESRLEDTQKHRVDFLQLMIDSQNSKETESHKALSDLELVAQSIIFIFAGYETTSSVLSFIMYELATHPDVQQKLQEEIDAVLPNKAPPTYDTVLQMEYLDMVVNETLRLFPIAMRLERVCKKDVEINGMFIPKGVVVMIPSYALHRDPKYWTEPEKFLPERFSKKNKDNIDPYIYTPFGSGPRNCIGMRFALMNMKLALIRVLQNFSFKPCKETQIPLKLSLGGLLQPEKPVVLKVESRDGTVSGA
T2 sequence (P10635 whole entry): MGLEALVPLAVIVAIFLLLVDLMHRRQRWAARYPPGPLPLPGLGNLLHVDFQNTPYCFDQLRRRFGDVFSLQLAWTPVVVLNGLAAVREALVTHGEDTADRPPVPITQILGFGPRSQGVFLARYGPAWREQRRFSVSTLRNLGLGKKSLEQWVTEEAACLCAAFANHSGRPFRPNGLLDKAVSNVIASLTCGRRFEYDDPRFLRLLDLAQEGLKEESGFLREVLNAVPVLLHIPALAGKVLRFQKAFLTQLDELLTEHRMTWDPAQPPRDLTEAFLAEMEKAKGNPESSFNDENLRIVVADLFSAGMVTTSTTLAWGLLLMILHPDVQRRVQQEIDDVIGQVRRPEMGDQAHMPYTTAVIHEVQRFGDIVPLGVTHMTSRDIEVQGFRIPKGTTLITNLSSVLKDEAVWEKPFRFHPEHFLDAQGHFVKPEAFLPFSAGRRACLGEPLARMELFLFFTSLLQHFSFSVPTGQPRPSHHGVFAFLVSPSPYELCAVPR
T1 sequence (P11712 whole entry): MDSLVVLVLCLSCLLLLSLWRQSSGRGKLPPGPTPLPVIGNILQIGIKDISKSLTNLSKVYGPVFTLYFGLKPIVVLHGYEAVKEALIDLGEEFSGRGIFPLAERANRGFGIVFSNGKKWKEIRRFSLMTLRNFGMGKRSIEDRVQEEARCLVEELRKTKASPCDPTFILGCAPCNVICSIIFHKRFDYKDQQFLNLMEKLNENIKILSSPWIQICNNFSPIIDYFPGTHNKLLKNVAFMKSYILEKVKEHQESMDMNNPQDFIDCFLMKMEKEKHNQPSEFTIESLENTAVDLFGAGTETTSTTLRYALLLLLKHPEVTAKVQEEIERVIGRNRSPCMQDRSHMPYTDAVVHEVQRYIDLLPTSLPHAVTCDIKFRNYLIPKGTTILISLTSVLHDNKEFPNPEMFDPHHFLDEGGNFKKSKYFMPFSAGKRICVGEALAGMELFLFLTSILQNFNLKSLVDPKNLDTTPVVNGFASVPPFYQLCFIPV

Compound | EC50 [2, 33] [nM] | Cmax [3] [nM] | EC50 [19] [nM] | EC50 [20] [nM] | EC50 [21] [nM] | EC50 [22] [nM] | EC50 [25] [nM] | EC50 [26] [nM] | EC50 [27] [nM] | CC50 [1] [nM] | CC50 [6] [nM] | CC50 [15] [nM] | CC50 [5, 34] [nM] | other results
Cc1cc(SC2=C(O)OC(CCc3ccc(O)cc3)(C(C)C)CC2=O)c(C(C)(C)C)cc1NS(=O)(=O)c1ccc(C(F)(F)F)cn1 (configuration not stated) | 4300 | 1270 |  |  |  |  |  |  |  | 68000 |  |  |  | AUC [4]: 980 ng·h/mL
CC(C)(C)NC(=O)[C@@H]1CN(Cc2cccnc2)CCN1C[C@@H](O)C[C@@H](Cc1ccccc1)C(=O)N[C@H]1c2ccccc2C[C@H]1O |  |  |  |  |  |  |  |  |  |  | > 100000 | > 100000 |  | CC50 [5]: > 100000 nM; residual activity at 1 µM [7]: 93%; EC50 [8]: 16600 nM; residual activity at 100 µM [9]: 31%; residual activity at 10 µM [10]: 82%; residual activity at 100 µM [11]: 68%; EC50 [12]: > 100000 nM; EC50 [13]: 3000 nM; residual activity at 10 µM [14]: 89%; residual activity at 1 µM [16]: 100%
CC(C)(C)NC(=O)[C@@H]1C[C@@H]2CCCC[C@@H]2CN1C[C@@H](O)[C@H](Cc1ccccc1)NC(=O)[C@H](CC(N)=O)NC(=O)c1ccc2ccccc2n1 |  |  |  |  | 11100 |  |  | 19400 | 14500 |  | > 50000 | > 50000 |  | CC50 [5]: > 50000 nM
Cc1cc(SC2=C(O)O[C@](CCc3ccc(O)cc3)(C(C)C)CC2=O)c(C(C)(C)C)cc1N (stereo in doubt; 1R) |  |  |  |  |  |  |  |  |  |  |  |  |  | CC50 [29]: 215000 nM; EC50 ([2]; ccrf-cem): 91000 nM
Cc1cc(SC2=C(O)O[C@](CCc3ccc(O)cc3)(C(C)C)CC2=O)c(C(C)(C)C)cc1N (stereo in doubt; 1S) |  |  | 200 | 250 | 240 | 220 | 590 | 310 | 740 | 215000 | > 100000 | > 100000 | > 100000 | residual activity at 100 µM [30]: 41.1%; residual activity at 1 µM [7]: 93.2%; residual activity at 100 µM [9]: 56.7%; residual activity at 10 µM [10]: 95%; residual activity at 100 µM [11]: 21.6%; residual activity at 1 µM [31]: 103%; EC50 ([2]; ccrf-cem): 490 nM; residual activity at 10 µM [32]: 96.8%; residual activity at 10 µM [14]: 75.5%; AUC [4]: 46300 ng·h/mL; residual activity at 1 µM [16]: 105%
Cc1cc(SC2=C(O)OC(CCc3ccc(O)cc3)(C(C)C)CC2=O)c(C(C)(C)C)cc1OS(C)(=O)=O (configuration not stated) | 600 |  | 1240 | 2050 | 730 | 1790 | 1930 | 1120 | 1840 | > 100000 | > 100000 | > 100000 | > 100000 | IC50 [28]: 2.2 nM
CCNS(=O)(=O)Oc1cc(C(C)(C)C)c(SC2=C(O)OC(CCc3ccccc3)(C(C)C)CC2=O)cc1C (configuration not stated) | 800 | 620 |  |  |  |  |  |  |  | 67000 |  |  |  | 

Second part, led by results:

EC50 [2, 33] [nM] | Cmax [3] [nM] | EC50 [19] [nM] | EC50 [20] [nM] | EC50 [21] [nM] | EC50 [22] [nM] | EC50 [25] [nM] | EC50 [26] [nM] | EC50 [27] [nM] | Compound | CC50 [1] [nM] | CC50 [6] [nM] | CC50 [15] [nM] | CC50 [5, 34] [nM] | other results
220 | 10300 | 120 | 110 | 580 | 120 | 100 |  |  | Cc1cc(SC2=C(O)O[C@](CCc3ccccc3)(C(C)C)CC2=O)c(C(C)(C)C)cc1NS(=O)(=O)c1ccc(C#N)cc1 | 31000 |  |  | 55600 | Cmax [17]: 3960 nM; half-life [18]: 5.7 h; AUC [23]: 10000 ng·h/mL; Ki [24]: 0.2 nM
500 | 2000 |  |  |  |  |  |  |  | Cc1cc(SC2=C(O)OC(CCc3ccccc3)(C(C)C)CC2=O)c(C(C)(C)C)cc1NS(=O)(=O)c1ccc(C#N)cc1 (configuration not stated) | 66000 |  |  |  | IC50 [28]: 9.1 nM
600 |  | 680 | 690 | 260 | 710 | 810 | 270 | 610 | Cc1cc(SC2=C(O)OC(CCc3ccccc3)(C(C)C)CC2=O)c(C(C)(C)C)cc1NS(=O)(=O)c1ccc(C(F)(F)F)cn1 (configuration not stated) | 66000 | > 100000 | > 100000 | > 100000 | Ki [24]: 1.04 nM
